Assay results as given in ChEMBL document CHEMBL1123403, “Pyrazolo[4,5-c]quinolines. 2. Synthesis and specific inhibition of benzodiazepine receptor binding” (J Med Chem, 1986).

How the values were obtained:
[1] = molecular target: GABA-A receptor; anion channel (Bos taurus) (UniProt P10063+P08220+P20237+P08219+P10064+P22300); experiment: Inhibition of specific [3H]flunitrazepam binding to Benzodiazepine receptor in bovine brain membranes at 34 uM; assay type: cell membranes
[2] = molecular target: GABA-A receptor; anion channel; experiment: Inhibitory concentration against [3H]flunitrazepam binding to Benzodiazepine receptor in bovine brain membranes; assay type: cell membranes
Outline: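 Membranes were made by homogenizing in ice-cold 0.32 M sucrose with protease inhibitors, spinning at 48000g, and osmotically shocking in 50 mM Tris-HCl. Membranes (0.4-0.5 mg protein, Lowry) were incubated with 1.0 nM [3H]flunitrazepam in 50 mM Tris-HCl at 0 °C for 90 min, then filtered and counted by scintillation. Nonspecific binding was defined with 10 μM diazepam. IC50 came from log-probit analysis of 4-6 concentrations, each in triplicate.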

| SMILES | inhibition [1] [%] | IC50 [2] [µM] |
| --- | --- | --- |
| Cc1nn(-c2cccc(Cl)c2)c2c1c(N1CCN(C)CC1)nc1ccccc12 | 49 | – |
| Cc1cccc(-n2nc(C)c3c(N4CCOCC4)nc4ccccc4c32)c1 | 7 | – |
| Cc1nn(-c2ccccc2)c2c1c(=O)n(C)c1ccccc21 | 85 | 3.4 |
| Cc1nn(-c2ccccc2)c2c1c(N1CCOCC1)nc1ccccc12 | 8 | – |
| Cc1nn(-c2ccccc2)c2c1c(N1CCN(C)CC1)nc1ccccc12 | 41 | – |
| Cc1nn(-c2cccc(Cl)c2)c2c1c(=O)n(C)c1ccccc21 | 96 | 1 |
| Cc1nn(-c2cccc(Cl)c2)c2c1c(N1CCOCC1)nc1ccccc12 | 24 | – |
| Cc1cccc(-n2nc(C)c3c(=O)n(C)c4ccccc4c32)c1 | 95 | 0.26 |
| Cc1cccc(-n2nc(C)c3c(N4CCN(C)CC4)nc4ccccc4c32)c1 | 44 | – |
| Cc1[nH]nc2c1c(=O)[nH]c1ccccc12 | 47 | – |
| Cc1ccc(-n2nc(C)c3c(=O)n(C)c4ccccc4c32)cc1 | 63 | – |

Results, then the compound that gave them:

| inhibition [1] [%] | IC50 [2] [µM] | SMILES |
| --- | --- | --- |
| 62 | – | Cc1nn(-c2ccccc2)c2c1c(O)nc1ccccc12 |
| 78 | 2.7 | Cc1nn(-c2ccc(Cl)cc2)c2c1c(=O)n(C)c1ccccc21 |
| 23 | – | Cc1nn(-c2ccc(Cl)cc2)c2c1c(N1CCN(C)CC1)nc1ccccc12 |
| 94 | 4.4 | Cc1nn(-c2cccc(Cl)c2)c2c1c(O)nc1ccccc12 |
| 65 | – | Cc1ccc(-n2nc(C)c3c(O)nc4ccccc4c32)cc1 |
| 18 | – | COc1nc2ccccc2c2c1c(C)nn2-c1cccc(Cl)c1 |
| 97 | 9 | Cc1cccc(-n2nc(C)c3c(O)nc4ccccc4c32)c1 |
| 70 | 22 | Cc1nn(-c2ccc(Cl)cc2)c2c1c(O)nc1ccccc12 |
| 21 | – | Cc1cccc(-n2nc(C)c3c(Cl)nc4ccccc4c32)c1 |
| 21 | – | Cc1nn(-c2cccc(Cl)c2)c2c1c(Cl)nc1ccccc12 |
